Measured values reported in PubChem BioAssay AID504403 (Broad Institute, 2011).
Active and inactive are the calls of the source.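 How the source made its calls: active means active in every replicate test, each curve reaching caspase activation of 10% of the positive control signal; inconclusive means replicate tests disagree, some active and some inactive; inactive means inactive in every replicate test.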

Test: Bax/Bak-independent caspase signal in fibroblasts – cell-based, mouse embryonic fibroblasts, luminescence, dry powder, set 3, counter-screen for A1 inhibitor project, dose response (AID 504403)
Conditions: Bax/Bak-/- MEF caspase activation, CaspaseGlo luminescence, 3 h
Method in brief: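 System: Bax/Bak double-knockout mouse embryonic fibroblasts (MEFs) | Input: 2500 cells/well | Signal: Caspase-Glo luminescent caspase assay | Buffer or medium: RPMI-1640, 10% heat-inactivated FBS | Incubation: Compound 3 h at 37 °C, pre-read cooling 30 min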

[1] = measured here: test 2 replicate, at 35 µM, stronger effect = higher value

Compound	caspase activation (at 35 µM (top of the series))	caspase activation [1]	outcome [1]
Cc1ccc(S(=O)(=O)c2c([N+](=O)[O-])c(=O)n(C)c3ccccc23)cc1	0.276% (inactive)	0.073%	–
O=c1[nH]c2ccccc2c(Cl)c1[N+](=O)[O-]	0.348% (inactive)	0.47%	–
COc1ccc(CCNc2nc(N3CCCC3)nc(N3CCCC3)n2)cc1OC	0.084% (inactive)	0.515%	–
Cc1ccc(Sc2c([N+](=O)[O-])c(=O)n(Cc3ccccc3)c3ccccc23)cc1	1.91% (inactive)	-0.307%	–
COc1nc2ccccc2c(Cl)c1[N+](=O)[O-]	0.674% (inactive)	0.222%	–
COc1ccc(N2CCN(c3nc(NCCc4ccc(OC)c(OC)c4)nc(N4CCOCC4)n3)CC2)cc1	0.143% (inactive)	0.46%	–
C/C(=N\Nc1nc(N2CCCCC2)nc(N2CCCCC2)n1)c1ccc(F)cc1	-0.284% (inactive)	-0.01%	–
Cc1ccc(Sc2c(Sc3ccc(C)cc3)c3ccccc3n(Cc3ccccc3)c2=O)cc1	0.02% (inactive)	-0.616%	–
O=c1[nH]c2ccccc2c(O)c1[N+](=O)[O-]	0.504% (inactive)	-0.232%	–
Cc1ccc(Sc2c(Sc3ccc(C)cc3)c3ccccc3n(C)c2=O)cc1	-0.06% (inactive)	-0.477%	–
Cn1c(=O)c([N+](=O)[O-])c(Cl)c2ccccc21	0.366% (inactive)	-0.494%	–
COc1ccc(CCNc2nc(N3CCOCC3)nc(N3CCOCC3)n2)cc1OC	0.042% (inactive)	0.071%	–
Cc1ccc(Sc2c([N+](=O)[O-])c(=O)n(C)c3ccccc23)cc1	0.309% (inactive)	-0.613%	–
Cn1c(=O)c(Sc2ccccn2)c(Sc2ccccn2)c2ccccc21	0.166% (inactive)	-0.337%	–
COc1nc2ccccc2c(Sc2ccc(C)cc2)c1[N+](=O)[O-]	0.017% (inactive)	-0.171%	–
CC1(C)CCC(c2ccc(Cl)cc2)=C(CN2CCN(c3ccc(C(=O)NS(=O)(=O)c4ccc(N[C@H](CCN5CCOCC5)CSc5ccccc5)c(S(=O)(=O)C(F)(F)F)c4)cc3)CC2)C1	–	–	inactive
O=C(COc1ccc(Cl)cc1Cl)NNc1nc(N2CCOCC2)nc(N2CCOCC2)n1	-0.22% (inactive)	0.018%	–
COCCn1c(=O)c([N+](=O)[O-])c(Cl)c2ccccc21	0.693% (inactive)	-0.136%	–
COCCn1c(=O)c(Sc2ccc(C)cc2)c(Sc2ccc(C)cc2)c2ccccc21	-0.103% (inactive)	-0.586%	–
Cn1c(=O)c([N+](=O)[O-])c(S(C)(=O)=O)c2ccccc21	-0.102% (inactive)	-0.421%	–
O=c1c([N+](=O)[O-])c(Cl)c2ccccc2n1Cc1ccccc1	-0.005% (inactive)	3.16%	–
COCCn1c(=O)c([N+](=O)[O-])c(Sc2ccc(C)cc2)c2ccccc21	0.682% (inactive)	-0.602%	–
Cn1c(=O)c([N+](=O)[O-])c(Sc2ccccn2)c2ccccc21	0.303% (inactive)	0.033%	–
CCn1c(=O)c([N+](=O)[O-])c(Cl)c2ccccc21	1.21% (inactive)	3.07%	–
CCn1c(=O)c(Sc2ccc(C)cc2)c(Sc2ccc(C)cc2)c2ccccc21	0.078% (inactive)	-0.17%	–
COc1c([N+](=O)[O-])c(=O)n(C)c2ccccc12	0.061% (inactive)	0.257%	–
CCn1c(=O)c([N+](=O)[O-])c(Sc2ccc(C)cc2)c2ccccc21	-0.025% (inactive)	-0.559%	–
